# From PubChem
# HCV core dimer: blocks dimerization of HCV core protein. TR-FRET GST/Flag-core106 dimerization, 1536-well. inhibition, % at 5 µM. 0.33% of 300,000 active. AID 1899;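 active = inhibition above the mean of all tested compounds plus 3 SD, set per screening campaign, cut at about 45% in these data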
#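 Assay system: tagged HCV core106 pair (GST and Flag); medium: KF-containing HEPES buffer, pH 7.45, DTT, CHAPS, BSA; also added: Eu donor and XL665 acceptor anti-tag antibodies; dosing: 5 µM single dose; timing: compound-protein-antibody incubation 4 h at 22.5 °C; signal: TR-FRET 671 and 617 nm emission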
# Rce1 inh: inhibitors of yeast Ras-converting enzyme | Q03530 | yeast membranes, quenched prenylated peptide cleavage fluorescence | calls only | 0.27% of 290,000 active | AID 2563;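 active = fall in fluorescence gain of 50% or more versus controls, with final raw signal at or below 3038400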
# Target sequence (Q03530 whole entry, looked up): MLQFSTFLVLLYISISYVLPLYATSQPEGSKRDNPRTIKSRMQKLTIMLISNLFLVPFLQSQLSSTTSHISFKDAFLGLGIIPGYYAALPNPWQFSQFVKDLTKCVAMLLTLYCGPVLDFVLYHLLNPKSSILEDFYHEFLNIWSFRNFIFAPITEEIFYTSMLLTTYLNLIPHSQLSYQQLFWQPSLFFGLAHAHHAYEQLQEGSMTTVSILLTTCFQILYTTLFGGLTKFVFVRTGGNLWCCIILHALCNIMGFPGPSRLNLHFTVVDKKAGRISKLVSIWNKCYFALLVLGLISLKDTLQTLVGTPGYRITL
# Pemphigus Ab inh: blocks pemphigus antibody binding to human desmoglein-3. binding (percent of control), % at 10 µM. 0.48% of 310,000 active. AID 588358. DSG3-coupled beads, scFv-anti-DSG3-GFP binding, flow cytometry; hits give low values;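 active = binding more than 3 SD below its plate's average and above zero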;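 note: hits lower antibody fragment binding to DSG3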
# TbMetRS inhib: blocks T. brucei methionyl-tRNA synthetase activity; AID 624268; inhibition, % at 11.9 µM; 0.4% of 360,000 active; purified T. brucei MetRS, ATP depletion, Kinase-Glo luminescence;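 active = inhibition above a per-plate cutoff of the control wells' mean inhibition plus 3 SD, cut at about 5.5% in these data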
#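 technique = Kinase-Glo luminescence, ATP depletion format | system = purified MetRS (methionyl-tRNA synthetase) enzyme from Trypanosoma brucei | timing = 15 min preincubation, 2 h reaction, all 25 °C | evaluation = percent inhibition versus plate control medians | dosing = single dose, 11.9 µM final nominal, 0.9% final DMSO | also added = substrates ATP, L-methionine and bulk Escherichia coli tRNA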
# NadD block: inhibitors of Staphylococcus aureus NadD. purified NadD enzyme, colorimetric absorbance read-out. inhibition, % at 20 µM. 0.78% of 360,000 active. AID 602399; in the data active = inhibition above about 26%
# NadD inh conf: confirmation of Staphylococcus aureus NadD inhibitors | shares compounds with NadD block | purified S. aureus NadD, colorimetric enzyme assay | inhibition, % at 20 µM | 13% of 2,000 active | AID 624309; in the data active = inhibition mostly above about 42%, no sharp cut-off; inactive = mostly below about 42%
# A number is an active result; – = inactive; ? = inconclusive; · = no result shown. Sampled rows, rich in hits. Any-hit rate of the full collection: about 1.9%.
SMILES,HCV core dimer,Rce1 inh,Pemphigus Ab inh,TbMetRS inhib,NadD block,NadD inh conf
CC(=O)N(c1ccccc1C)c1ccccc1C,·,·,–,–,–,·
CC(=O)c1cccc(CN2CCCC(C(=O)Nc3ccc(-c4ccco4)cc3)C2)c1 (configuration not stated),–,–,–,–,32,–
CCCS(=O)(=O)NC(=O)C1(C)CCN(C(=O)/C=C/c2ccccc2)C1 (configuration not stated),·,·,·,–,–,·
COc1ccc(-c2[nH]ncc2CN2CCCCCCC2)c(OC)c1,–,–,–,–,29.8,–
Cc1ccc(-c2cc(C(=O)Nc3ccc(S(=O)(=O)Nc4cc(C)on4)cc3)c3ccccc3n2)c(C)c1,–,–,–,–,42.5,65.5
O=C(NNC(=O)c1sccc1-n1cccc1)Nc1ccccc1,–,–,–,–,–,·
COc1ccccc1/C=N/NC(=O)c1ccccc1Cl,–,·,–,–,–,·
Cn1c(=O)c(C(=O)CN2CCc3ccccc32)c(N)n(Cc2ccccc2)c1=O,–,–,–,–,62.5,–
Cc1cc(-c2cc(C(=O)O)c3ccccc3n2)c(C)s1,–,–,–,–,58,–
COCCNC(=O)C1CCC(Cn2c(=S)[nH]c3ccccc3c2=O)CC1 (configuration not stated),–,–,–,–,–,·
CCOc1ccc(C(=O)NC(=S)Nc2ccc(NC(=O)CC)cc2)cc1[N+](=O)[O-],–,–,–,–,–,·
CCOc1ccc(NC(=O)C[n+]2ccccc2)cc1,–,–,–,–,–,·
Cc1cc(F)ccc1S(=O)(=O)N1CCCOC1CNC(=O)C(=O)NCc1cccnc1 (configuration not stated),–,–,–,–,–,·
COc1ccc(C(CC(=O)N2CCCCC2)c2c(OC)cc(OC)c3c(-c4ccccc4)cc(=O)oc23)cc1 (configuration not stated),–,–,–,–,–,·
COc1cc(NS(=O)(=O)c2ccc(NC(=S)NC(=O)c3sc4cc(F)ccc4c3Cl)cc2)nc(OC)n1,–,–,–,–,35,–
CN(C)c1ccc(/C=N\NC(=S)SCN2C(=O)C3CCC(C)(C2=O)C3(C)C)cc1 (configuration not stated),–,·,?,–,29,–
Cc1cccc(C)c1Nc1nnc(SC/C(O)=C(\C#N)c2nc3ccccc3[nH]2)s1,–,–,–,–,31.9,68.9
O=C1N(Cc2cccnc2)C[C@@H]2C[C@@H](c3cccc(OCc4ccccc4)c3)N3CCC[C@@]123,–,–,–,–,–,·
Cc1ccc(C(=O)/C=C/c2ccc(-c3ccc(C)cc3)o2)cc1,–,–,–,–,34,–
COC(=O)c1c(NC(=O)c2ccc(C)c(S(=O)(=O)Nc3ccccc3C)c2)sc2c1CCCC2,–,–,–,–,22,–
Cc1ccc(S(=O)(=O)NC(C)(C)CSc2nncn2N)cc1,–,–,–,–,–,·
O=C(NCCN1C(=O)S/C(=C\c2ccc(Cl)c(Cl)c2)C1=O)c1ccc2c(c1)C(=O)N(Cc1ccncc1)C2=O,–,–,–,–,27.7,–
CCOC(=O)C1=C(CSc2nc(-c3ccccc3)ccc2C#N)OC(N)=C(C#N)C1c1ccccc1 (configuration not stated),53,–,–,–,37,–
Cc1cccc(Nc2nnc(SC/C(O)=C(\C#N)c3nc4ccccc4[nH]3)s2)c1C,–,–,–,–,45.2,–
CSc1nc(NCCCO)c2c3c(sc2n1)CN(C)CC3,–,–,–,–,–,·
SMILES,HCV core dimer,Rce1 inh,Pemphigus Ab inh,TbMetRS inhib,NadD block,NadD inh conf
CN(CCC#N)C(=O)COC(=O)c1c2c(nc3ccccc13)/C(=C/c1ccco1)CC2,53,–,–,–,50,58
O=C(Nc1ccc(S(=O)(=O)Nc2nccs2)cc1)c1cc(-c2ccccc2Cl)nc2ccccc12,–,–,–,–,67.0,65.3
Cc1nn(-c2ccc(F)cc2)c2nc(N)c(C#N)c(-c3ccc(O)c(O)c3)c12,·,–,–,–,–,·
Cc1ccc(-c2csc(N)n2)cc1,·,·,·,–,–,·
O=C(CSc1nc2ccc([N+](=O)[O-])cc2[nH]1)NC1CCCCCC1,–,–,–,–,–,·
CCOC(=O)[C@]12CCC=C1N(Cc1ccccc1)C(=O)[C@H](CC(=O)NCc1cccc3ccccc13)C2,·,·,·,–,–,·
O=C(CSc1nc2c(cnn2-c2ccccc2)c(=O)[nH]1)c1ccc(Cl)cc1,–,–,–,–,37.2,–
O=C(CNc1cccc2ccccc12)N/N=C/c1ccccn1,–,–,–,–,48,–
O=C(Nc1ccccc1)NN1CC(=O)N(c2ccc(Cl)cc2)CC1=O,–,–,–,–,–,·
C(=N\N1CCN(C2c3ccccc3-c3ccccc32)CC1)/c1ccccn1,–,–,–,–,–,·
N#C/C(=C/c1cn(-c2ccccc2)nc1-c1cccc(OCc2ccc(F)cc2)c1)C(=O)NCCCn1ccnc1,–,–,–,–,37,–
N#C/C(=C\c1ccc(OCc2ccccc2)cc1)C(=O)Nc1nc2c(s1)CCN(Cc1ccccc1)C2,–,–,·,–,–,·
S=c1[nH]nc(-c2cc(-c3ccccc3)n[nH]2)n1/N=C/c1ccc(Cl)cc1,–,–,–,–,26.3,–
CCCCNC(=O)c1ccc(CS(=O)(=O)c2cccc(C(F)(F)F)c2)o1,–,–,–,–,–,·
CCOc1ccc(CCN2C(=S)N([C@@H](CC(C)C)CN3CCCC3CN3C(=S)NC[C@@H]3Cc3ccc(O)cc3)C[C@@H]2Cc2ccccc2)cc1 (some centres not stated),·,·,–,–,33.6,–
N/C(CN1CCCC1=O)=N\O,–,–,–,–,–,·
O=C(C1=C(O)C(=O)N(c2nc3ccc(Cl)cc3s2)C1c1ccco1)c1ccco1 (configuration not stated),·,·,·,–,55.5,51.1
NC(=O)c1ccc(NC(=O)COC(=O)c2cc3c(s2)CCC3)cc1,·,·,–,–,–,·
C#CCOCCOCCOCCNc1nc(N2CCN(C(=O)[C@H]([C@@H](C)CC)n3cc([C@@H](N)Cc4ccc(O)cc4)nn3)CC2)nc(N2CCN(C(=O)[C@H](Cc3cc4ccccc4[nH]3)n3cc([C@@H](N)CC(C)C)nn3)CC2)n1,–,·,–,–,48,–
C[C@@H]1CN([C@@H](C)CO)C(=O)Cc2cc(NC(=O)Nc3cccc4ccccc34)ccc2O[C@@H]1CN(C)Cc1ccc(C(F)(F)F)cc1,·,·,·,–,31.3,–
Cc1ccc(CC2C(=O)N(c3ncccn3)C(=O)C2C)cc1 (configuration not stated),–,–,–,–,–,·
CCOC(=O)c1ccc(NS(=O)(=O)c2ccc3c(c2)oc(=O)n3C)cc1,–,–,–,–,–,·
Cc1noc(NS(=O)(=O)c2ccc(NC(=O)/C=C/c3ccc(Cl)cc3Cl)cc2)c1C,·,·,–,–,–,·
NC(=S)NN=Cc1ccc(-c2ccc(S(=O)(=O)Nc3ncccn3)cc2)o1,·,·,·,–,–,·
COc1ccc(-n2nc(C(=O)NCC(=O)N3CCCC(C)C3)c3ccccc3c2=O)cc1 (configuration not stated),–,–,–,–,–,·
CC1=C(C(=O)N2CCOCC2)CC(CC(=O)NC(c2ccccc2)c2ccccc2)C(=O)N1CCC1=CCCCC1 (configuration not stated),·,·,·,–,–,·
COc1ccc(C)cc1Nc1nc(-c2c[nH]c3ccccc23)cs1,–,–,–,–,39.3,–
